Here are results for four molecules from ChEMBL document CHEMBL2331506, “Design, synthesis, antiviral and cytostatic evaluation of novel isoxazolidine nucleotide analogues with a carbamoyl linker” (Bioorg Med Chem, 2013).

Calls of active or inactive are those of the source. How the calls were made is not given here.

One series relates to K562. In words: Cytotoxicity against human K562 cells. Type of series: functional, cell-based.
The test system of series [1] is HeLa. In words: Cytotoxicity against human HeLa cells. Type of series: functional, cell-based.
In series [2] the test system is Influenza A virus. In words: Antiviral activity against Influenza A virus H1N1 infected in dog MDCK cells assessed as reduction of virus-induced cytopathogenicity at 250 uM. Type of series: functional, organism-based. A digest of the protocol: (§1)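 Confluent cell monolayers were infected with 100 CCID50 of virus while exposed to varying compound concentrations. Cytopathicity was scored once it was complete in untreated infected controls. EC50 was taken as the concentration that reduced virus-induced cytopathogenicity by 50%.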
In general terms: Protection from cytopathic effect is a common read-out in antiviral testing.

In the next series the test system is Influenza B virus. In words: Antiviral activity against Influenza B virus infected in dog MDCK cells assessed as reduction of virus-induced cytopathogenicity at 250 uM. Type of series: functional, organism-based. In outline:
as §1

The next series relates to Sindbis virus. In words: Antiviral activity against Sindbis virus infected in african green monkey Vero cells assessed as reduction of virus-induced cytopathogenicity at 250 uM. Type of series: functional, organism-based. A digest of the protocol: (§2)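 Confluent monolayers (HEL fibroblasts, Vero, or HeLa cells as listed) were infected with 100 CCID50 of virus in the presence of varying compound concentrations. Virus-induced cytopathicity or plaque formation was scored once cytopathicity was complete in untreated infected controls. EC50 was taken as the concentration reducing cytopathogenicity or plaque formation by 50%.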

Series [3] concerns Vesicular stomatitis virus. In words: Antiviral activity against Vesicular stomatitis virus infected in human HEL cells assessed as reduction of virus-induced cytopathogenicity at 250 uM. It counts as functional, organism-based. In outline: as §1
Series [4] is described as follows: Cytotoxicity against cat CRFK cells assessed as alteration of cell morphology up to 100 uM by microscopic analysis. It counts as cell-based, Felis catus. In outline:
(§3)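 Uninfected host-cell cultures were exposed to compound and examined by microscopy. Cytotoxicity was expressed as the minimum cytotoxic concentration (MCC) causing a microscopically detectable alteration of normal cell morphology.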

Series [5] concerns HeLa. Nature of the series: Cytostatic activity against human HeLa cells assessed as inhibition of cell proliferation after 72 hrs by Coulter counter analysis. It counts as functional, cell-based. A digest of the protocol: (§4)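 Each well received (5–7.5) × 10^4 tumor cells plus compound. L1210 cells grew 48 h and CEM and HeLa cells grew 72 h, at 37 °C in humidified CO2. Cells were then counted electronically, and IC50 was taken as the concentration inhibiting proliferation by 50%.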

Series [6] has as its system Human alphaherpesvirus 1. In words: Antiviral activity against Herpes simplex virus 1 KOS infected in human HEL cells assessed as reduction of virus-induced cytopathogenicity at 250 uM. Type of series: functional, organism-based. A digest of the protocol: as §2
The next series concerns Human respirovirus 3. Nature of the series: Antiviral activity against Parainfluenza virus 3 infected in african green monkey Vero cells assessed as reduction of virus-induced cytopathogenicity at 250 uM. It counts as functional, organism-based. In outline:
as §2

Series [7] deals with Human alphaherpesvirus 1. Nature of the series: Antiviral activity against thymidine kinase-deficient, ACV-resistant Herpes simplex virus 1 KOS infected in human HEL cells assessed as reduction of virus-induced cytopathogenicity at 250 uM. It counts as functional, organism-based. In outline:
as §1

The test system of a further series is Coxsackievirus B4. In words: Antiviral activity against Coxsackievirus B4 infected in african green monkey Vero cells assessed as reduction of virus-induced cytopathogenicity at 250 uM. Type of series: functional, organism-based. A digest of the protocol: as §2
Series [8] concerns Vesicular stomatitis virus. In words: Antiviral activity against Vesicular stomatitis virus infected in human HeLa cells assessed as reduction of virus-induced cytopathogenicity at 250 uM. Type of series: functional, organism-based. A digest of the protocol: as §1
Series [9] relates to Mammalian orthoreovirus 1. Nature of the series: Antiviral activity against Reovirus 1 infected in african green monkey Vero cells assessed as reduction of virus-induced cytopathogenicity at 250 uM. Type of series: functional, organism-based. In outline:
as §2

The next series has as its system HEL. Nature of the series: Cytotoxicity against human HEL cells assessed as alteration of cell morphology up to 100 uM by microscopic analysis. It counts as cell-based. In outline:
as §3

In a further series the test system is Vero. In words: Cytotoxicity against african green monkey Vero cells assessed as alteration of cell morphology up to 100 uM by microscopic analysis. Type of series: cell-based. Particulars: chlorocebus sabaeus. In outline: as §3
In the next series the test system is MDCK. In words: Cytotoxicity against dog MDCK cells assessed as alteration of cell morphology up to 100 uM by microscopic analysis. It counts as cell-based, Canis lupus familiaris. A digest of the protocol:
as §3

Series [10] has as its system Influenza A virus. Nature of the series: Antiviral activity against Influenza A virus H3N2 infected in dog MDCK cells assessed as reduction of virus-induced cytopathogenicity at 250 uM. It counts as functional, organism-based. A digest of the protocol:
as §1

A further series has as its system Human alphaherpesvirus 2. In words: Antiviral activity against Herpes simplex virus 2 G infected in human HEL cells assessed as reduction of virus-induced cytopathogenicity at 250 uM. It counts as functional, organism-based. To be noted: strain G. A digest of the protocol: as §2
For series [11], the system named is Human immunodeficiency virus 2. Nature of the series: Antiviral activity against Human immunodeficiency virus 2 ROD infected in human CEM cells assessed as reduction of virus-induced giant cell formation at 250 uM after 4 to 5 days. It counts as functional, organism-based. To be noted: CCRF-CEM. In outline:
(§5)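 CEM cells at 3 × 10^5 cells/mL were infected with HIV at 100 CCID50 per mL in the presence of compound dilutions. They were held 4–5 days at 37 °C in humidified CO2. Syncytium (giant cell) formation was scored microscopically, and EC50 was taken as the concentration inhibiting giant cell formation by 50%.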

Series [12] concerns Human immunodeficiency virus 1. Nature of the series: Antiviral activity against Human immunodeficiency virus 1 3B infected in human CEM cells assessed as reduction of virus-induced giant cell formation at 250 uM after 4 to 5 days. Type of series: functional, organism-based. Particulars: CCRF-CEM. A digest of the protocol: as §5
A further series relates to Feline coronavirus. Nature of the series: Antiviral activity against Feline coronavirus infected in cat CRFK cells assessed as reduction of virus-induced cytopathogenicity at 250 uM. It counts as functional, organism-based.
The next series deals with Punta Toro virus. In words: Antiviral activity against Punta Toro virus infected in african green monkey Vero cells assessed as reduction of virus-induced cytopathogenicity at 250 uM. Type of series: functional, organism-based. A digest of the protocol:
as §2

Another series deals with L1210. In words: Cytostatic activity against mouse L1210 cells assessed as inhibition of cell proliferation after 48 hrs by Coulter counter analysis. Type of series: functional, cell-based. To be noted: L1210, 48 h. In outline: as §4
Series [13] relates to Respiratory syncytial virus. In words: Antiviral activity against Respiratory syncytial virus long infected in human HeLa cells assessed as reduction of virus-induced cytopathogenicity at 250 uM. It counts as functional, organism-based. A digest of the protocol:
as §2

For a further series, the system named is Felid alphaherpesvirus 1. Nature of the series: Antiviral activity against Feline herpes virus infected in cat CRFK cells assessed as reduction of virus-induced cytopathogenicity at 250 uM. It counts as functional, organism-based.
In series [14] the test system is HeLa. In words: Cytotoxicity against human HeLa cells assessed as alteration of cell morphology up to 100 uM by microscopic analysis. Type of series: cell-based. In outline: as §3
The subject of the next series is CCRF-CEM. Nature of the series: Cytostatic activity against human CEM cells assessed as inhibition of cell proliferation after 72 hrs by Coulter counter analysis. It counts as functional, cell-based. In outline:
as §4

In general, IC50 refers to the concentration needed to halve the response being measured.

In turn, `CCOP(=O)(OCC)C1CC(c2ccc3ccccc3c2)ON1C` (centres undefined) registered an IC50 with K562 of 90 µM.

For `CCOP(=O)(OCC)C1CC(c2cccc3ccccc23)ON1C` (centres undefined), the midpoint of inhibition in the series on HeLa [1], the IC50, lay at 50 µM.

Take `CCOP(=O)(OCC)[C@@H]1C[C@H](C(=O)Nc2ccccc2F)ON1C` (racemic): the inhibition entry (in the series with Influenza A virus [2]; with Influenza B virus; in the series with Sindbis virus; in series [3]; in the series on Human alphaherpesvirus 1 [6]; in the series on Human respirovirus 3) was “inactive” in each case. The inhibition result (with Human alphaherpesvirus 1 [7]; in the series with Coxsackievirus B4; in series [8]; in [9]; in the series with Influenza A virus [10]; in the series on Human alphaherpesvirus 2) was “inactive” each time. For the same molecule, the inhibition result (in [11]; in [12]; in the series on Feline coronavirus; with Punta Toro virus; in series [13]; with Felid alphaherpesvirus 1) was “inactive” each time. Further, the Activity result (in series [4]; in the series with HEL; in the series with Vero; in the series on MDCK; in the series on HeLa [14]) was “Non-toxic” in each case. In addition, the concentration for half-maximal inhibition (IC50) in the series on HeLa [5] worked out at 177 µM; in the series on L1210, 130 µM; in the series on CCRF-CEM it was 145 µM.

As to `CCOP(=O)(OCC)[C@H]1C[C@H](C(=O)Nc2ccc(Cl)cc2)ON1C` (relative stereo), the inhibition result (in the series with Influenza A virus [2]; with Influenza B virus; in the series with Sindbis virus; in series [3]; in the series on Human alphaherpesvirus 1 [6]; with Human respirovirus 3) was “inactive” throughout. In addition, the inhibition result (with Human alphaherpesvirus 1 [7]; in the series on Coxsackievirus B4; in series [8]; in [9]; with Influenza A virus [10]; in the series with Human alphaherpesvirus 2) was “inactive” in each case. The inhibition result (in [11]; in series [12]; with Feline coronavirus; in the series with Punta Toro virus; in series [13]; in the series with Felid alphaherpesvirus 1) was “inactive” each time. Further, the Activity entry (in series [4]; in the series with HEL; in the series with Vero; in the series on MDCK; with HeLa [14]) was “Non-toxic” throughout. Moreover, the results for the IC50 in the series on HeLa [5], in the series with L1210 and with CCRF-CEM were not below 250 µM, more than 250 µM and more than 250 µM, respectively.
